Test results reported in ChEMBL document CHEMBL2390869, “Evolution of novel tricyclic CRTh2 receptor antagonists from a (E)-2-cyano-3-(1H-indol-3-yl)acrylamide scaffold” (Bioorg Med Chem Lett, 2013).
Values after ≈ are worked out from the molar mass of the structure shown. Values belong to the molecule of their own block, whether it stands above or below them.

Key:
[1] = biological target: T1, Prostaglandin D2 receptor 2 (Homo sapiens, UniProt Q9Y5Y4); experiment: Displacement of [3H]PGD2 from human CRTh2 receptor
T1 sequence (Q9Y5Y4 whole entry): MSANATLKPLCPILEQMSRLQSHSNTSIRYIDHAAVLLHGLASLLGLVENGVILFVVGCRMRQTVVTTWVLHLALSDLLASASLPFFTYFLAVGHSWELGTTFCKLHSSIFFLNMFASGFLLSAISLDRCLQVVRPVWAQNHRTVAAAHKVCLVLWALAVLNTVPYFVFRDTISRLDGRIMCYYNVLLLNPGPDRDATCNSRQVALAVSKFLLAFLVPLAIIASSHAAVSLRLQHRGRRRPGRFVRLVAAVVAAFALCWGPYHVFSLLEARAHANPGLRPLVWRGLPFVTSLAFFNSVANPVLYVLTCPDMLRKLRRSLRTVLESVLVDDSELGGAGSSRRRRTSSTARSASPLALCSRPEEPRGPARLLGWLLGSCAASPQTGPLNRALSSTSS
Outline: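 Human CRTh2 binding assay run in assay buffer. IC50 reported as the mean of at least three experiments.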

[2] = Oral bioavailability in Wistar rat at 10 mg/kg; assay type: ADME, organism-based; settings: in vivo
Outline: (§1)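 Single doses given to three male Wistar rats per route: 10 mg/kg orally and 1 mg/kg intravenously, as a solution in 20% propyleneglycol/80% buffer. Plasma PK parameters were derived. CL, terminal T1/2 and Vss come from the intravenous arm. AUC0–last comes from the oral arm.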

[3] = Volume of distribution at steady state in Wistar rat at 10 mg/kg, po and 1 mg/kg, iv; assay type: ADME, organism-based; settings: in vivo, read-out: Vdss; outline: as §1
[4] = Terminal half life in Wistar rat at 10 mg/kg, po and 1 mg/kg, iv; assay type: ADME, organism-based; settings: in vivo, read-out: beta t1/2 (converted); outline: as §1
[5] = Clearance in Wistar rat at 10 mg/kg, po and 1 mg/kg, iv; assay type: ADME, organism-based; settings: in vivo; outline: as §1
[6] = Cmax in Wistar rat at 10 mg/kg, po and 1 mg/kg, iv; assay type: ADME, organism-based; settings: in vivo; outline: as §1
[7] = AUC (0 to last) in Wistar rat at 10 mg/kg, po; assay type: ADME, organism-based; set-up: time 0 - last, dose 10 mg/kg, route oral; settings: plasma; outline: as §1
[8] = Stability in simulated intestinal fluid after 4 hrs by LC/MS analysis; assay type: physicochemical; settings: read-out: Stability
Outline: (§2)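 Compound incubated in simulated gastric fluid for 1 h or simulated intestinal fluid for 4 h. Unchanged parent recovered and measured by LC–MS, expressed as % parent.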

[9] = Stability in simulated gastric fluid after 1hr by LC/MS analysis; assay type: physicochemical; settings: read-out: Stability; outline: as §2
[10] = Solubility of the compound in buffer at pH 4; assay type: physicochemical
Outline: (§3)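 Solubility measured in buffered aqueous solution at pH 4 and pH 7, and in water, where the final pH of the aqueous solution was 4.6.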

[11] = Solubility of the compound in buffer at pH 7; assay type: physicochemical; outline: as §3
[12] = Aqueous solubility of the compound in water at pH 4.6; assay type: physicochemical; outline: as §3
[13] = Metabolic stability in human plasma assessed as compound remaining after 4 hrs; assay type: ADME, cell-free; settings: read-out: Stability
Outline: (§4)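 Compound incubated in rat and human plasma for up to 4 h. Unchanged parent quantified by LC–MS, reported as % parent remaining at 4 h plus elimination half-life.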

[14] = Metabolic stability in rat plasma assessed as compound remaining after 4 hrs; assay type: ADME, cell-free; settings: read-out: Stability; outline: as §4
[15] = biological target: Cytochrome P450 2D6 (Homo sapiens, UniProt P10635); experiment: Inhibition of CYP2D6 (unknown origin); assay type: ADME
[16] = biological target: Cytochrome P450 3A4 (Homo sapiens, UniProt P08684); experiment: Inhibition of CYP3A4 (unknown origin); assay type: ADME
[17] = biological target: Cytochrome P450 2C9 (Homo sapiens, UniProt P11712); experiment: Inhibition of CYP2C9 (unknown origin); assay type: ADME
[18] = biological target: Prostaglandin E2 receptor EP4 subtype (Homo sapiens, UniProt P35408); experiment: Inhibition of PGE2 binding to human EP4 receptor
[19] = biological target: T2, Prostaglandin E2 receptor EP3 subtype (Homo sapiens, UniProt P43115); experiment: Antagonist activity at human EP3 receptor assessed as inhibition of PGE2-induced Ca2+ mobilization by FLIPR assay; assay type: functional
T2 sequence (P43115 whole entry): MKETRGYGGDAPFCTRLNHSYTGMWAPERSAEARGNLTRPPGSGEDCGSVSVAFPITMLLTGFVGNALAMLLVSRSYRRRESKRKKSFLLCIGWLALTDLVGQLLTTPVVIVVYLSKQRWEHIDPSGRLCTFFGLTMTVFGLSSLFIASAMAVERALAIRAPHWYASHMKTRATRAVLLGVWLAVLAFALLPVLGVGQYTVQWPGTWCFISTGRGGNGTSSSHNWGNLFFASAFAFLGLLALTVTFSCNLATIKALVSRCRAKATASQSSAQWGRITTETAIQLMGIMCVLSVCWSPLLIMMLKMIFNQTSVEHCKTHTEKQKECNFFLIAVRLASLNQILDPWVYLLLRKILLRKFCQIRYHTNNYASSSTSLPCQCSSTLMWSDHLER
Outline: (§5)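 Antagonism measured as inhibition of agonist-induced Ca2+ mobilization by FLIPR: PGE2 as agonist for human EP1 and EP3, U46619 as agonist for human TP. Values are IC50.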

[20] = biological target: T3, Prostaglandin E2 receptor EP1 subtype (Homo sapiens, UniProt P34995); experiment: Antagonist activity at human EP1 receptor assessed as inhibition of PGE2-induced Ca2+ mobilization by FLIPR assay; assay type: functional; outline: as §5
T3 sequence (P34995 whole entry): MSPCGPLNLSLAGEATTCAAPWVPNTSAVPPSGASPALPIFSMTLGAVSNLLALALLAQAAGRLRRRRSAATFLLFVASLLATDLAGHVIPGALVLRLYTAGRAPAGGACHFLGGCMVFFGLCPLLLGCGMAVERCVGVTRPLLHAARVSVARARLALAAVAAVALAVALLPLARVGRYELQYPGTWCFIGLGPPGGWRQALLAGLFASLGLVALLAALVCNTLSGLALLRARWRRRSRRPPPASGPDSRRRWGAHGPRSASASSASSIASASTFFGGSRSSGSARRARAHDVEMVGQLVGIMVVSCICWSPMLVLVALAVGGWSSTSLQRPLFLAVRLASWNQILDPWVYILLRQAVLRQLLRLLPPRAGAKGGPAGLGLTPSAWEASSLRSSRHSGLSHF

[21] = biological target: T4, Prostaglandin D2 receptor (Homo sapiens, UniProt Q13258); experiment: Inhibition of PGD2 binding to human DP1 receptor
T4 sequence (Q13258 whole entry): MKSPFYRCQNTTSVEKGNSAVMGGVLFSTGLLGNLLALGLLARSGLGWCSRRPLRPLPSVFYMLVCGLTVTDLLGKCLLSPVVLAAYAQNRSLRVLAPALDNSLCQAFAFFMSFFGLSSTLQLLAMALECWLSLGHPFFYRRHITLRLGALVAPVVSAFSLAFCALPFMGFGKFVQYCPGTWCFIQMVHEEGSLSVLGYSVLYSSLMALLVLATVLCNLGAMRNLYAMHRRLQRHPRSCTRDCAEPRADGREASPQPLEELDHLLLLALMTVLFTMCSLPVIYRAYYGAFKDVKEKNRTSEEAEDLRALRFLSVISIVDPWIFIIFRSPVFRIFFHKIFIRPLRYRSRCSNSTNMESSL

[22] = biological target: T1, Prostaglandin D2 receptor 2; experiment: Displacement of [3H]PGD2 from human CRTh2 receptor in presence of human serum albumin
Outline: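 Human CRTh2 binding assay run with 0.5% human serum albumin added to the assay buffer to mimic binding to blood proteins. IC50 is reported as the mean of at least three experiments.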

[23] = biological target: Prostaglandin E2 receptor EP2 subtype (Homo sapiens, UniProt P43116); experiment: Inhibition of PGE2 binding to human EP2 receptor
[24] = biological target: T1, Prostaglandin D2 receptor 2; experiment: Antagonist activity at PGD2-induced human CRTh2 receptor activation expressed in HEK293 cells assessed as intracellular Ca2+ liberation by FLIPR assay; assay type: functional, cell-based
Outline: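 HEK-293 cells stably expressing human CRTh2 were stimulated with PGD2. Antagonism of intracellular Ca2+ liberation was read by FLIPR. IC50 is the mean of at least three experiments.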

[25] = biological target: T5, Thromboxane A2 receptor (Homo sapiens, UniProt P21731); experiment: Antagonist activity at human TP2 receptor assessed as inhibition of U46619-induced Ca2+ mobilization by FLIPR assay; assay type: functional; outline: as §5
T5 sequence (P21731 whole entry): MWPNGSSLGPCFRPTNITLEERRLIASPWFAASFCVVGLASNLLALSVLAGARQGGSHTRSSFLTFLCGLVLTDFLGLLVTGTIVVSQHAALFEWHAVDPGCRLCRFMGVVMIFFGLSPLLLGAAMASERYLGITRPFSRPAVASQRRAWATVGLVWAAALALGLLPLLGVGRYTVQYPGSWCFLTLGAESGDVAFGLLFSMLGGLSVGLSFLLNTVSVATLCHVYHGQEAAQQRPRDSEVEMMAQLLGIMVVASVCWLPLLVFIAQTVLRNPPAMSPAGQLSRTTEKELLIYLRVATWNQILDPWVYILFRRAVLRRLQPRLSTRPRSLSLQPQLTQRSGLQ

Sequence of Cytochrome P450 2D6 (P10635 whole entry): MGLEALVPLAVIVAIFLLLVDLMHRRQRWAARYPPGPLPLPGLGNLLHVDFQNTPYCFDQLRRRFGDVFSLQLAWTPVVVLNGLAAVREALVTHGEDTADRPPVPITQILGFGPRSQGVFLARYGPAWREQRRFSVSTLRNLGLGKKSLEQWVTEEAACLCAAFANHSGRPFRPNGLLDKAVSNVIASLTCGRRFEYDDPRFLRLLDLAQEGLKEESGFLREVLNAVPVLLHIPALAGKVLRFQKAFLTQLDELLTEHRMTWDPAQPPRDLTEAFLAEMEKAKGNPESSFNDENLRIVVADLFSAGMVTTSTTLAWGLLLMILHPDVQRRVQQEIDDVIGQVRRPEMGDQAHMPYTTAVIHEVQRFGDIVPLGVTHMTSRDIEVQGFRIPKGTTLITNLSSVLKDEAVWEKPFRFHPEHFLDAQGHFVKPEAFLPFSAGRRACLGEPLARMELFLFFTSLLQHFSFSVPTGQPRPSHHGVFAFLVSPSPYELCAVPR
Sequence of Prostaglandin E2 receptor EP2 subtype (P43116 whole entry): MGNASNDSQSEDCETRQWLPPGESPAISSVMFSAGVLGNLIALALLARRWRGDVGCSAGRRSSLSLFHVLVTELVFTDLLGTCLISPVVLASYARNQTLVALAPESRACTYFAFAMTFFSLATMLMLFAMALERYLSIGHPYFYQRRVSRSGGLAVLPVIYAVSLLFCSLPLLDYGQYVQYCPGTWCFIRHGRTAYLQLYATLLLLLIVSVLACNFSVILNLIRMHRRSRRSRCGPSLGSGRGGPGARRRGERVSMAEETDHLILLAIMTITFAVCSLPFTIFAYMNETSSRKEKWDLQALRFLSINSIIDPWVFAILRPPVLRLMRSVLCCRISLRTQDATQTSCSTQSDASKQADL
Sequence of Cytochrome P450 2C9 (P11712 whole entry): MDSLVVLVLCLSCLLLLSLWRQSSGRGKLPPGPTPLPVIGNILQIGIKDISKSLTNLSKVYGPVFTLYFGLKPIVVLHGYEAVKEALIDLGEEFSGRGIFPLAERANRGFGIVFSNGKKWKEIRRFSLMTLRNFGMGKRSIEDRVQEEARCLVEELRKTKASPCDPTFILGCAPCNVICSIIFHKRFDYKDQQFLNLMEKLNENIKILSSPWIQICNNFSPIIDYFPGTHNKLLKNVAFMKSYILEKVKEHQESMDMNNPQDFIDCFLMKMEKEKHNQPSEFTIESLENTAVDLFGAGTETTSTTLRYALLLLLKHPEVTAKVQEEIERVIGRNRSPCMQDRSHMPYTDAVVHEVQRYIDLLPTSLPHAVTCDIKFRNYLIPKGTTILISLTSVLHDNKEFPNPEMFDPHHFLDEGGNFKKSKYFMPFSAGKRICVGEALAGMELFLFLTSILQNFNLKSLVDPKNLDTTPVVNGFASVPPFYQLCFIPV
Sequence of Cytochrome P450 3A4 (P08684 whole entry): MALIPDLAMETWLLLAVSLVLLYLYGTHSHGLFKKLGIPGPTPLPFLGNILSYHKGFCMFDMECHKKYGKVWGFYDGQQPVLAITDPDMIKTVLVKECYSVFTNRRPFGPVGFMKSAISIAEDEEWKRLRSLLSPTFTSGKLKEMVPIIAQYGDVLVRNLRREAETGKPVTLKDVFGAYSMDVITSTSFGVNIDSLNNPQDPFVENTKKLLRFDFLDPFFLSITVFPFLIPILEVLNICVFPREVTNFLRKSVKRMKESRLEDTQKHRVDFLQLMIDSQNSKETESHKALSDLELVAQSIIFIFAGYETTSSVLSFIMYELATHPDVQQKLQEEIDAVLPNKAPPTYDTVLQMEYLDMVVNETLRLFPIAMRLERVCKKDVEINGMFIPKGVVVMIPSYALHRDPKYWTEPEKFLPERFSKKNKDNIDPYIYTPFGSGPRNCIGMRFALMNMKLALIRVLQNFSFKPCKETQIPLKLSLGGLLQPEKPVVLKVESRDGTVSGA
Sequence of Prostaglandin E2 receptor EP4 subtype (P35408 whole entry): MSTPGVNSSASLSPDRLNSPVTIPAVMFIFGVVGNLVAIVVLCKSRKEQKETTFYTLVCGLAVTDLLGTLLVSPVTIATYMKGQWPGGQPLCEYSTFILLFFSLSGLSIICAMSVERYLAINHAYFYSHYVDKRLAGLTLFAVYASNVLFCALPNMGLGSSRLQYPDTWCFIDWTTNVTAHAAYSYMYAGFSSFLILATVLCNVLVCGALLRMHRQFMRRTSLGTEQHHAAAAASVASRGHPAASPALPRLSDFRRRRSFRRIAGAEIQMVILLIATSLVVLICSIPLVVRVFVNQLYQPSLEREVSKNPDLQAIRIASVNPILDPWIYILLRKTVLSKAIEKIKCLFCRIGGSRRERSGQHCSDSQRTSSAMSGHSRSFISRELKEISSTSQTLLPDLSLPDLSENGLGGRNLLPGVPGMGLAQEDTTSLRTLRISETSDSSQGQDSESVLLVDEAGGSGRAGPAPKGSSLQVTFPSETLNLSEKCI

SMILES: CCCCCC(=O)N1CCc2c(c3ccccc3n2CC(=O)O)C1
- IC50 [1]: 210 nM

SMILES: CC(=O)N1CCc2c(c3ccccc3n2CC(=O)O)C1
- IC50 [1]: 1600 nM

SMILES: CN(C(=O)/C(C#N)=C/c1cn(CC(=O)O)c2cc(Cl)ccc12)c1ccccc1
- IC50 [1]: 290 nM

SMILES: O=C(O)Cn1c2c(c3ccccc31)CN(C(=O)Nc1ccccc1)CC2
- IC50 [1]: 430 nM

SMILES: Cc1cccc2c(/C=C(\C#N)C(=O)N(C)c3ccccc3)cn(CC(=O)O)c12
- IC50 [1]: 140 nM

SMILES: C/C(=C(/C#N)C(=O)Nc1ccccc1)c1cn(CC(=O)O)c2ccccc12
- IC50 [1]: 510 nM

SMILES: O=C(O)Cn1cc(/C=C/C(=O)Nc2ccccc2)c2ccccc21
- IC50 [1]: 4400 nM

SMILES: N#C/C(=C\c1cn(CCCC(=O)O)c2ccccc12)C(=O)Nc1ccccc1
- IC50 [1]: 2600 nM

SMILES: O=C(O)Cn1cc(/C=C(\Cl)C(=O)Nc2ccccc2)c2ccccc21
- IC50 [1]: 560 nM

SMILES: Cc1ccc2c(/C=C(\C#N)C(=O)N(C)c3ccccc3)cn(CC(=O)O)c2c1
- IC50 [1]: 690 nM

Stronger by IC50 [1], values ahead:

- IC50 [1]: 10 nM
SMILES: CN(C(=O)/C(C#N)=C/c1cn(CC(=O)O)c2ccc(F)cc12)c1ccccc1

- IC50 [1]: 7 nM
SMILES: Cc1ccc2c(c1)c(/C=C(\C#N)C(=O)N(C)c1ccccc1)cn2CC(=O)O

- IC50 [1]: 20 nM
SMILES: CCCCN(C(=O)/C(C#N)=C/c1cn(CC(=O)O)c2ccccc12)c1ccccc1

- IC50 [1]: 10 nM
SMILES: N#C/C(=C\c1cn(CC(=O)O)c2ccccc12)C(=O)N(CCc1ccccc1)c1ccccc1

- bioavailability [2]: 14%
- Vd [3]: 0.5 L/kg
- half-life [4]: 2.3 h
- clearance [5]: 4.6 mL/min/kg
- Cmax [6]: 600 ng/mL
- AUC(0-t) [7]: 6300 ng·h/mL
- remaining at 4 h [8]: 100%
- remaining at 1 h [9]: 100%
- solubility [10]: 515 µg/mL (≈ 1540 µM)
- solubility [11]: 810 µg/mL (≈ 2420 µM)
- solubility [12]: 64 µg/mL (≈ 191 µM)
- remaining at 4 h [13]: 90%
- remaining at 4 h [14]: 90%
- IC50 [15]: > 50000 nM
- IC50 [16]: > 50000 nM
- IC50 [17]: > 15000 nM
- IC50 [18]: > 10000 nM
- IC50 [19]: > 10000 nM
- IC50 [20]: > 10000 nM
- IC50 [21]: > 10000 nM
- IC50 [1]: 17 nM
- IC50 [22]: 15 nM
- IC50 [23]: > 10000 nM
- IC50 [24]: 170 nM
- IC50 [25]: > 25000 nM
SMILES: O=C(O)Cn1c2c(c3ccccc31)CN(C(=O)c1ccccc1)CC2

- IC50 [1]: 5 nM
SMILES: CN(C(=O)/C(C#N)=C/c1cn(CC(=O)O)c2cccc(Cl)c12)c1ccccc1
